This passage reports B-score results from PubChem BioAssay AID463111 (Johns Hopkins Ion Channel Center, 2010).

Hit rate of the full screen: of about 310,000 compounds, about 2,800 (0.9%) were called active. This is one part of a sample in which actives are shown more often than they occur.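 Rule for the calls: active = B-score of the integrated calcium signal more than 4 SD below the library mean, with starting fluorescence not abnormally high; inactive = the rest.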

This experiment is described as follows: RGS4 potentiators or activators, primary screen, cell-based, HEK293 M3R inducible RGS4, calcium flux (AID 463111).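 For B-score: negative B-score means reduced calcium response which marks RGS4 activation or potentiation.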 Conditions: HEK293 M3R/inducible RGS4, carbachol calcium flux Fluo4, at 10 µM; active compounds read low. An outline of the steps: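 test system = M3R-expressing HEK293 line, RGS4 induced by doxycycline | probe or stimulus = carbachol at ECmax as muscarinic agonist stimulus | timing = dye loading 30 min 37 °C, buffer rest 30 min RT | signal = calcium dye Fluo4 fluorescence | evaluation = B score from integrated fluorescence ratio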
On the technique in general: Calcium assays in cells follow changes in intracellular calcium, usually with a dye or a luminescent sensor.
`CC(=O)N/C(=C\c1ccc(F)cc1)C(=O)NC(Cc1ccccc1)C(=O)O` (stereo not given): the B-score result is “inactive”.

Take `CCCn1nnnc1NC(=O)COc1ccc(Cl)cc1C`: the B-score result was “inactive”.

With `O=C(Nc1cc2c3c(c1)C1CCCC1CN3CC1CCCC21)c1ccc([N+](=O)[O-])cc1` (stereo not given), the B-score was -8.07 (active).

Turning to `CCCCC(=O)NNC(=S)NC(=O)C(c1ccccc1)c1ccccc1`, the B-score was -9.53 (active).

`COc1cccc(-c2cc3nc4c(c(N5CCC6(CC5)OCCO6)n3n2)CCCC4)c1`: the B-score is -7.88 (active).

As for `COc1ccc(CCN(C)C(=O)C2CCCN(Cc3ccc(OC)c(OC)c3)C2)cc1OC` (stereo not given), the B-score result was “inactive”.

As for `CCCOc1ccc(C(=O)CCC(=O)OC(C)C(=O)Nc2ccc(NC(C)=O)cc2)cc1` (stereo not given), the B-score result is “inactive”.

Turning to `NS(=O)(=O)c1ccc(CCNS(=O)(=O)c2cccc3cccnc23)cc1`, the B-score result is “inactive”.

Consider `Cc1ccc(S(=O)(=O)NCc2csc(C)n2)c(C)c1`, for which the B-score entry is “inactive”.

For the compound `Oc1oc(-c2ccccc2Br)nc1/C=N/c1ccccn1`, the B-score entry was “inactive”.

Take `CCn1c(SC)nc(O)c(C(c2ccc(OC)c(O)c2)c2c(O)nc(SC)n(CC)c2=O)c1=O`: the B-score entry is “inactive”.

For the compound `CC(C)c1ccc(/C=C2\NC(=O)NC2=O)cc1`, the B-score was -8.02 (active).

Take `O=C(N/N=C/c1cccc(O)c1)c1cc2c(ccc3ccccc32)o1`: the B-score result is “inactive”.

Regarding `CSc1ccc(NC(=O)/C=C/C(=O)O)cc1`, the B-score result was “inactive”.

With `Cc1ccc(OCC(=O)NC(C)c2ccccc2)cc1C` (stereo not given), the B-score entry was “inactive”.

As for `C[N+](C)(C)CCNC(=O)c1cc[n+](Cc2ccccc2)c(/C=N/O)c1`, the B-score result is “inactive”.

In the case of `COc1cc(SC#N)ccc1N=Cc1c(C)[nH]n(-c2ccc(C)cc2)c1=O`, the B-score entry was “inactive”.

As for `CNC(=O)COC(=O)c1cc(-c2ccc(OC)cc2)nc2ccccc12`, the B-score entry was “inactive”.

In the case of `COc1cc(/C=C(\C#N)c2nc3ccccc3[nH]2)ccc1O`, the B-score is -8.51 (active).

As to `COC(=O)c1cccc(C(=O)N2CCC(CCC(=O)NCc3ccc(F)cc3)CC2)c1`, the B-score result was “inactive”.

As for `Cn1cnnc1Sc1ccc(CN2CCN(C3CCCC3)C(CCO)C2)o1` (stereo not given), the B-score entry is “inactive”.

With `Cc1cc(C=O)c(C)n1-c1ccc(NC2CCCCC2)c([N+](=O)[O-])c1`, the B-score was -7.21 (active).

As to `CCOC(=O)c1csc(CCNC(=O)c2oc3c(Cl)cc(C)cc3c2C)n1`, the B-score result is “inactive”.

For the compound `CC(=O)Nc1cccc(Nc2nc(-c3cccs3)nc3ccccc23)c1`, the B-score result was “inactive”.

As for `CCN1CCN(CCNC(=O)c2ccc(/C=C3/Sc4ccccc4N(Cc4cccc(C)c4)C3=O)cc2)CC1`, the B-score is -9.47 (active).

In the case of `CC(C)C(=O)Nc1cccc(NC(=S)NC(=O)C(c2ccccc2)c2ccccc2)c1`, the B-score result is “inactive”.

With `Cc1ccc(N(Cc2ccccc2O)C(=O)c2ccccc2F)cc1`, the B-score entry was “inactive”.

Turning to `CCN1C(=O)/C(=C2/Sc3ccccc3N2CCCS(=O)(=O)O)SC1=S`, the B-score result was “inactive”.

As to `Cc1cc(C)cc(C(=O)N(CCc2ccccc2)C2=CC3CCC(C2)N3C)c1` (stereo not given), the B-score result was “inactive”.

Turning to `COc1ccc(Cl)cc1NC(=O)CCS(=O)(=O)c1cc2c(cc1C)NC(=O)CO2`, the B-score was -7.02 (active).

`O=C(O)CSc1c2c(nc3cc(C(=O)Nc4cccc(C(F)(F)F)c4)ccc13)CCCC2`: the B-score entry is “inactive”.

Turning to `CC(C)CN(C(=O)Cn1c(=O)cnc2ccccc21)C1CCS(=O)(=O)C1` (stereo not given), the B-score result was “inactive”.

With `COc1ccc(NC(=O)CCS(=O)(=O)c2cc3c(cc2Cl)NC(=O)CO3)cc1OC`, the B-score result is “inactive”.

As for `O=C(CCCCCn1c(=S)[nH]c2cc3c(cc2c1=O)OCO3)N1CCN(c2ccc(F)cc2)CC1`, the B-score result was “inactive”.

As to `CCCCN1C(=O)/C(=C2/C=CC=CN2C)SC1=S`, the B-score was -8.69 (active).

Turning to `COC(=O)c1cc2occc2n1Cc1nc(-c2ccccc2C)oc1C`, the B-score was -7.3 (active).

Take `C=CCN(N=Nc1cccc([N+](=O)[O-])c1)c1cccc([N+](=O)[O-])c1`: the B-score result is “inactive”.

With `CNC(=O)c1sc(NCc2ccccc2OC)nc1C`, the B-score entry is “inactive”.

On to `CN(CC1CCCO1)S(=O)(=O)c1ccc(C(=O)Nc2ccc([N+](=O)[O-])cc2)cc1` (stereo not given), for which the B-score result is “inactive”.

Turning to `CC(C)N(Cc1ccccc1)C(=O)COC(=O)c1ccccc1SCC(=O)N1CCCC1`, the B-score is -8.67 (active).

`Cc1ccc(NC(=O)COc2coc(CN3CCc4ccccc4C3)cc2=O)cc1Cl`: the B-score result is “inactive”.

With `O=C(/C=C/c1ccc(F)cc1)Nc1cccc(S(=O)(=O)Nc2cccc(C(F)(F)F)c2)c1`, the B-score entry was “inactive”.

For the compound `COc1ccc(NC(=O)c2sc3nc(C)nc(N4CCN(c5ccccn5)CC4)c3c2C)c(OC)c1`, the B-score entry is “inactive”.

With `CNS(=O)(=O)c1cccc(C(=O)NCC2CCCCC2)c1`, the B-score entry was “inactive”.

Take `Cc1ccc(C)c(N2CCN(C(=O)Cn3ncn4cccc4c3=O)CC2)c1`: the B-score result was “inactive”.
